Source: ChEMBL document CHEMBL1125600, “Sulfonylbenzoyl-nitrostyrenes: potential bisubstrate type inhibitors of the EGF-receptor tyrosine protein kinase” (J Med Chem, 1991)

Key:
[1] = molecular target: Epidermal growth factor receptor (Homo sapiens, UniProt P00533); experiment: Inhibition of the epidermal growth factor receptor expressed in A431 cell line
[2] = molecular target: Tyrosine-protein kinase ABL (Homo sapiens, UniProt P00519+P42684); experiment: Inhibition of recombinant v-Abl tyrosine kinase.; format: protein assay
Outline: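 The reaction contained 20 mM Tris pH 7.5, 10 mM MgCl2, 10 µM [γ-32P]ATP and about 50 ng enzyme. Compounds were in DMSO. Reactions were stopped with trichloroacetic acid and aliquots were spotted on P81 paper.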

[3] = Inhibition of the protein kinase C.
[4] = Antiproliferative activity tested by using EGF- stimulated cellular proliferation of balb/MK mouse epidermal keratinocytes (balb/MK cells)

Epidermal growth factor receptor, sequence (P00533 whole entry): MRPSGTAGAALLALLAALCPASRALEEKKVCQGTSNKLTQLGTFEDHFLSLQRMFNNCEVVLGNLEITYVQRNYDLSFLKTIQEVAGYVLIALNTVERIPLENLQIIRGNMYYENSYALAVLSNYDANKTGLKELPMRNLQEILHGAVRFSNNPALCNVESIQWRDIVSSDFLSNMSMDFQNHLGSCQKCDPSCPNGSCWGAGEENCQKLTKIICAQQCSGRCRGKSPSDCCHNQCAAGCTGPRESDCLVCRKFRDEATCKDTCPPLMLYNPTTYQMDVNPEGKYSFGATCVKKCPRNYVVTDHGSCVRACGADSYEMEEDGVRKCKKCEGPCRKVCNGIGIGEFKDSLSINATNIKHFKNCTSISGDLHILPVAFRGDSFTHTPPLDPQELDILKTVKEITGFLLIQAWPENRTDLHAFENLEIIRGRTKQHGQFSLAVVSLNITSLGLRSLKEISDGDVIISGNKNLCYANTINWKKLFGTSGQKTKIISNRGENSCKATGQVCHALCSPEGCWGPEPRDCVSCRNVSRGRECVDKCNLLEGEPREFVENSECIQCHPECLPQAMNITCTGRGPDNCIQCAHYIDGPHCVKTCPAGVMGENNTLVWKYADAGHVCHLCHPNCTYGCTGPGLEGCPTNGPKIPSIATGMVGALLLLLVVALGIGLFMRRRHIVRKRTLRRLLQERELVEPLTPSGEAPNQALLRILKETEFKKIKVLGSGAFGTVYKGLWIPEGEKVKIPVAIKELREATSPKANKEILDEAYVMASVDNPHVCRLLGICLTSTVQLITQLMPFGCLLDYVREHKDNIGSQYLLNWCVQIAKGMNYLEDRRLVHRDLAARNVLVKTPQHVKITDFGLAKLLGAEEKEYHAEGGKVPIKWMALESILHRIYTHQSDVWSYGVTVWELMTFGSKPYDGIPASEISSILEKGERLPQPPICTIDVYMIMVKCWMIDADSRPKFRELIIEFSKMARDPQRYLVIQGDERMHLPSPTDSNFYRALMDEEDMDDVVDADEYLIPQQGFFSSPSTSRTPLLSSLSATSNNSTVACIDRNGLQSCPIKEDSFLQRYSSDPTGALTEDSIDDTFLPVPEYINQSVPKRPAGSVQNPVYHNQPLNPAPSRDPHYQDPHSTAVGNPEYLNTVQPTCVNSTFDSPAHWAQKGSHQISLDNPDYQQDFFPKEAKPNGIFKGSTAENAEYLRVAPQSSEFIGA

CCCCNC(=O)c1ccc(S(=O)(=O)Oc2ccc(/C=C/[N+](=O)[O-])cc2)cc1
IC50 [1]: 4.8 µM
IC50 [2]: > 100 µM
IC50 [3]: > 500 µM
IC50 [4]: 3.8 µM

COC(=O)c1ccc(S(=O)(=O)Oc2ccc(/C=C/[N+](=O)[O-])cc2)cc1O
IC50 [1]: 1.8 µM
IC50 [2]: > 100 µM
IC50 [4]: 5.7 µM

O=[N+]([O-])/C=C/c1ccc(O)c(O)c1
IC50 [1]: 8.8 µM
IC50 [2]: 100 µM
IC50 [3]: > 500 µM
IC50 [4]: 2.9 µM

C/C(=C\c1ccc(O)c(O)c1)[N+](=O)[O-]
IC50 [1]: 9.4 µM
IC50 [2]: 100 µM
IC50 [3]: > 500 µM
IC50 [4]: 2.1 µM

COC(=O)c1ccc(S(=O)(=O)Oc2ccc(/C=C/[N+](=O)[O-])cc2)cc1
IC50 [1]: 1.5 µM
IC50 [2]: > 100 µM
IC50 [3]: > 500 µM
IC50 [4]: 12 µM

COc1cc(/C=C/[N+](=O)[O-])ccc1OS(=O)(=O)c1ccc(C(=O)O)cc1
IC50 [1]: 2.8 µM
IC50 [2]: 40 µM
IC50 [3]: > 500 µM
IC50 [4]: 35 µM

O=C(O)c1ccc(S(=O)(=O)Oc2ccc(/C=C/[N+](=O)[O-])cc2)c(O)c1
IC50 [1]: 0.31 µM
IC50 [2]: 100 µM
IC50 [3]: > 500 µM
IC50 [4]: > 50 µM

C[C@@H](NC(=O)c1ccc(S(=O)(=O)Oc2ccc(/C=C/[N+](=O)[O-])cc2)cc1)C(=O)N[C@H](C)C(=O)NCCN
IC50 [1]: 17 µM
IC50 [2]: 15 µM
IC50 [3]: 250 µM
IC50 [4]: > 50 µM

COc1cc(/C=C/[N+](=O)[O-])ccc1O
IC50 [1]: 7.9 µM
IC50 [2]: > 100 µM
IC50 [3]: > 500 µM
IC50 [4]: 3.5 µM

O=C(O)c1ccc(S(=O)(=O)Oc2ccc(/C=C/[N+](=O)[O-])cc2)cc1
IC50 [1]: 1 µM
IC50 [2]: 100 µM
IC50 [3]: > 500 µM
IC50 [4]: > 50 µM

C[C@@H](NC(=O)[C@@H](C)NC(=O)c1ccc(S(=O)(=O)Oc2ccc(/C=C/[N+](=O)[O-])cc2)cc1)C(=O)O
IC50 [1]: 7 µM
IC50 [2]: 35 µM
IC50 [3]: > 100 µM
IC50 [4]: > 50 µM

CC(C)(C)NC(=O)c1ccc(S(=O)(=O)Oc2ccc(/C=C/[N+](=O)[O-])cc2)cc1
IC50 [1]: 1.3 µM
IC50 [2]: > 100 µM
IC50 [3]: 340 µM
IC50 [4]: 2.1 µM

NCCNC(=O)c1ccc(S(=O)(=O)Oc2ccc(/C=C/[N+](=O)[O-])cc2)cc1
IC50 [1]: 5.4 µM
IC50 [2]: 5 µM
IC50 [3]: 60 µM
IC50 [4]: 32 µM

Nc1ncnc2c1ncn2[C@@H]1O[C@H](COC(=O)c2ccc(S(=O)(=O)Oc3ccc(/C=C/[N+](=O)[O-])cc3)cc2)[C@@H](O)[C@H]1O
IC50 [1]: 0.6 µM
IC50 [2]: > 100 µM
IC50 [3]: 13 µM
IC50 [4]: 61 µM

CNC(=O)c1ccc(S(=O)(=O)Oc2ccc(/C=C/[N+](=O)[O-])cc2)cc1
IC50 [1]: 0.4 µM
IC50 [2]: 35 µM
IC50 [3]: 290 µM
IC50 [4]: 5.2 µM

CC(C)(C)OC(=O)NCCNC(=O)c1ccc(S(=O)(=O)Oc2ccc(/C=C/[N+](=O)[O-])cc2)cc1
IC50 [1]: 1.4 µM
IC50 [2]: > 100 µM
IC50 [3]: 320 µM
IC50 [4]: 4.8 µM

C[C@@H](NC(=O)c1ccc(S(=O)(=O)Oc2ccc(/C=C/[N+](=O)[O-])cc2)cc1)C(=O)N[C@H](C)C(=O)OC(C)(C)C
IC50 [1]: 40 µM
IC50 [2]: > 100 µM
IC50 [3]: > 450 µM
IC50 [4]: 2.7 µM

COc1cc(/C=C/[N+](=O)[O-])ccc1OS(=O)(=O)c1ccc(C(=O)OC[C@H]2O[C@@H](n3cnc4c(N)ncnc43)[C@H](O)[C@@H]2O)cc1
IC50 [1]: 0.5 µM
IC50 [2]: 100 µM
IC50 [3]: 10 µM
IC50 [4]: 45 µM

O=[N+]([O-])/C=C/c1ccc(O)cc1
IC50 [1]: 10.1 µM
IC50 [2]: > 100 µM
IC50 [3]: > 500 µM
IC50 [4]: 4.8 µM

O=C(O)c1ccc(S(=O)(=O)Oc2ccc(/C=C/[N+](=O)[O-])cc2)cc1O
IC50 [1]: 0.054 µM
IC50 [2]: 27 µM
IC50 [3]: 500 µM
IC50 [4]: > 50 µM

C[C@@H](NC(=O)c1ccc(S(=O)(=O)Oc2ccc(/C=C/[N+](=O)[O-])cc2)cc1)C(=O)N[C@H](C)C(=O)NCCNC(=O)OC(C)(C)C
IC50 [1]: > 50 µM
IC50 [3]: > 500 µM
IC50 [4]: > 50 µM

CCCCNC(=O)c1ccc(S(=O)(=O)Oc2ccc(C=O)cc2)cc1
IC50 [1]: > 100 µM
IC50 [4]: > 50 µM

CNC(=O)c1ccc(S(=O)(=O)Oc2ccc(/C=C(\C)[N+](=O)[O-])cc2OC)cc1
IC50 [1]: 4 µM
IC50 [3]: > 500 µM
IC50 [4]: 2.1 µM
